Structures are written as SMILES. Unmarked numbers belong to inactive results. Records with an inconclusive call do not appear. Active and inactive are the calls of the source.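 The calls were made as follows, unless noted: active = inhibition over a set limit, the all-compound mean plus 3 SD, in both replicate runs; inconclusive = over that limit in just one replicate run; inactive = at or under that limit in both runs.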

Experiment [1] is described as follows: S. cerevisiae growth inhibition in permissive medium (OD615), pilot counter-assay for S. cerevisiae lifespan shortening project, permissive growth control (AID 705;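 active = growth inhibition above 25% in both replicates, a cutoff set 3 SD above the mean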). The following applies: OD615, 24 h, at 10 µM, active compounds read high. An outline of the steps: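 System – S. cerevisiae with engineered DeaD lifespan system · Buffer or medium – SC raffinose/galactose permissive medium · Schedule – cells pre-grown 4 h, then 24 h compound exposure, 30 °C humidified · Technique – culture turbidity as optical density at 615 nm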

Experiment [2] is described as follows: S. cerevisiae growth inhibition in restrictive medium, OD615, pilot screen, restrictive growth control, yeast lifespan reduction project (AID 706;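 active = growth inhibition above a set limit, 3 SD over mean compound inhibition, in both replicates, cut at about 43% in these data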;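 also: modified DeaD lifespan yeast strain shifted to restrictive glucose medium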). The note with it: OD615, 48 h, at 10 µM, active compounds read high. The procedure, abridged: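 Material: engineered S. cerevisiae DeaD strain / Medium: glucose-based CSMM-D restrictive medium / Compound: single dose of 10 µM compound final, 0.25% DMSO / Timing: 4 h pre-incubation, 48 h exposure at 30 °C / Technique: OD615 absorbance reading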

Experiment [3] in a line: doxorubicin toxicity protection in MRP-1 cells – H69AR cells, CellTiter-Glo, duplicate, MRP-1 activator project, pilot screen (AID 807;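 active = viability increase at or above a cutoff of the median across tested compounds plus 3 SD, cut at about 8.5% in these data, passing the limit was not always enough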;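 also: compound pretreatment 18-22 h then 72 h combined with doxorubicin; 0% = doxorubicin alone and 100% = vehicle without doxorubicin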). The note with it: H69AR viability with doxorubicin, CellTiter-Glo luminescence; at 10 µM; active compounds read high.
Experiment [4] in a line: viability of HCT116 without oncogenic beta-catenin – human colon tumor cells, pilot screen (AID 823;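 active = cell viability at or below a set limit in both duplicate runs, the limit being the all-compound median minus 4 SD, cut at about 23% in these data, passing the limit was not always enough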;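 also: 0% = wells killed by 20 µM Hyamine and 100% = untreated DMSO cell wells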). The note with it: HCT116 beta-catenin knockout viability, CellTiter-Glo, 60 h; at 10 µM; active compounds read low. A general note: Cellular ATP, detected with luciferase, serves as a proxy for viable cell number.
Experiment [5] in a line: viability of PTEN-null HCT116 cells – cell-based, HCT116 clonal line, CellTiter-Glo, pilot screen (AID 824;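 active = viability at or below 27.92% in each of two runs, the all-compound median minus 4 SD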;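 also: 0% = 20 µM Hyamine control and 100% = vehicle cell control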). The note with it: HCT116 PTEN-deleted viability, 60 h, at 10 µM, active compounds read low.
A short description of experiment [6]: RAM pathway blockade in budding yeast – dse1pr::URA3 reporter, 5-FOA selection, pilot screen (AID 869).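 Also: 0% = DMSO wells with no growth and 100% = 10 µM 1-NA-PP1 with full growth; RAM network block rescues cells from 5-FOA so hits raise OD615 growth.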 The following applies: S. cerevisiae dse1pr::URA3 5-FOA growth, OD615, 2 d; at 10 µM; active compounds read high; strain carries analog-sensitive mutant Cbk1 kinase.
Experiment [7] is described as follows: RAM signaling pathway blockade in yeast – S. cerevisiae, Pdr1DBD-CYC8 efflux-inhibited sensitized strain, primary screen (AID 1298;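 active = RAM network inhibition above 8.4% in each of two replicates, 3 SD over the compound average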;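 also: 0% = DMSO untreated cells without growth and 100% = 10 µM 1-NA-PP1 full growth; higher means more yeast growth rescued from 5-FOA killing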). The following applies: S. cerevisiae cbk1-as DSE1-URA3 strain, 5-FOA growth OD615, 2 d; at 50 µM; active compounds read high.

By viability is commonly meant a read-out of living cells in per cent, often relative to untreated cells. The term inhibition denotes the change of the read-out against control, counted positive when it falls. With `Cc1sc2ncnc(NCCCO)c2c1C`, the growth inhibition is -16.1% in experiment [1] and -8.24% in experiment [2]. Moreover, the viability increase in experiment [3] is -1.72%. The viability in experiment [4] is 103%; in experiment [5], 90.5%. Also, the inhibition in experiment [6] was 0.945%. For the same compound, the RAM network inhibition in experiment [7] is 5.49%.

Take `CC1CCCC(NC(=O)CSc2nnnn2C)C1C` (stereo not drawn): the values for the growth inhibition in experiment [1] and in experiment [2] were -6.17% and -10.1%, respectively. Moreover, the viability increase in experiment [3] was 1.61%. The values for the viability in experiment [4] and in experiment [5] were 95.5% and 101%, respectively. For the same compound, in experiment [6], the inhibition was 1.29%. In addition, the RAM network inhibition in experiment [7] was 2.27%.

`CC(=O)CCc1c(C)c2cccc(C)c2[nH]c1=O`: the growth inhibition in experiment [1] is 1.6%; in experiment [2], 1.5%. Moreover, in experiment [3], the viability increase is -3.1%. Besides, the viability was 93.4% in experiment [4] and 96.5% in experiment [5]. The inhibition in experiment [6] is 2.75%. For the same compound, the RAM network inhibition in experiment [7] is 3.81%.

Take `O=C(CCNS(=O)(=O)c1cccc2nsnc12)NCCC1=CCCCC1`: the growth inhibition is -8.97% in experiment [1] and -9.04% in experiment [2]. Moreover, in experiment [3], the viability increase was -2.88%. Besides, the viability in experiment [4] is 90.6%; in experiment [5] it was 94.8%. Further, in experiment [6], the inhibition is 2.49%. The RAM network inhibition in experiment [7] was 6.94%.

For the compound `COc1ccc(N2CC(C(=O)Nc3ccc(S(=O)(=O)Nc4nc(C)cc(C)n4)cc3)CC2=O)cc1` (stereo not drawn), the growth inhibition was -8.26% in experiment [1] and -7.87% in experiment [2]. In addition, the viability increase in experiment [3] was -1.39%. Besides, the viability in experiment [4] was 100%; in experiment [5], 91.4%. Also, in experiment [6], the inhibition was 1%. Moreover, in experiment [7], the RAM network inhibition is 2.5%.

Turning to `CCn1c(-c2ccccc2O)n[nH]c1=S`, the growth inhibition was 1.96% in experiment [1] and 25.6% in experiment [2]. In experiment [3], the viability increase was -0.52%. The viability in experiment [4] was 93.7%; in experiment [5] it was 95.4%. The inhibition in experiment [6] was -0.54%. The RAM network inhibition in experiment [7] is 0.81%.

On to `CC(=O)Nc1nc(CC(=O)c2ccccc2)cs1`, for which the growth inhibition in experiment [1] is -2.4%; in experiment [2], -4.14%. Further, in experiment [3], the viability increase is -0.56%. The viability in experiment [4] was 102%; in experiment [5], 98.9%. Also, in experiment [6], the inhibition was 1.15%. Moreover, the RAM network inhibition in experiment [7] was 0.47%.

With `Cc1cccc(Cn2c(CN3CCN(Cc4ccccc4)CC3)nc3c2c(=O)[nH]c(=O)n3C)c1`, the results for the growth inhibition in experiment [1] and in experiment [2] were -14.3% and -14.1%, respectively. The viability increase in experiment [3] was -3.25%. For the same compound, the viability is 50.4% in experiment [4] and 48.6% in experiment [5]. The inhibition in experiment [6] is 2.25%. Also, the RAM network inhibition in experiment [7] was 1.88%.

As for `CC1C(c2ccccc2)=[N+]([O-])C2(CCCC2)N1O` (stereo not drawn), the growth inhibition in experiment [1] is -2.46%; in experiment [2], -6.78%. In experiment [3], the viability increase was -3.01%. Also, the viability is 97% in experiment [4] and 96.6% in experiment [5]. Also, the inhibition in experiment [6] was 1.53%. The RAM network inhibition in experiment [7] was 1.41%.

Take `CCCCCn1c(SCc2cccc(C)c2)nc2c1c(=O)[nH]c(=O)n2C`: the growth inhibition in experiment [1] was -12.8%; in experiment [2], -18.8%. Also, in experiment [3], the viability increase was -7.54%. In addition, the viability in experiment [4] was 70.1%; in experiment [5], 66.4%. The inhibition in experiment [6] was 1.67%. Besides, the RAM network inhibition in experiment [7] was 5.94%.

For `O=C1CC(c2ccccc2)CN1S(=O)(=O)c1ccccc1` (stereo not drawn), the results for the growth inhibition in experiment [1] and in experiment [2] were -1.7% and 3.08%, respectively. Besides, in experiment [3], the viability increase is 0%. The viability is 108% in experiment [4] and 97.8% in experiment [5]. Besides, in experiment [6], the inhibition is 0.085%. In addition, the RAM network inhibition in experiment [7] was 1.71%.

Regarding `O=S(=O)(NCc1csc(-c2ccccc2)n1)c1ccc(Cl)s1`, the growth inhibition in experiment [1] is -17.6%; in experiment [2], -16.7%. Moreover, the viability increase in experiment [3] was -0.6%. Further, the viability in experiment [4] is 96.9%; in experiment [5], 102%. Besides, in experiment [6], the inhibition was 0.21%. Besides, the RAM network inhibition in experiment [7] was 5.99%.

With `C=CCOc1cccc(C2c3c(oc4ccc(F)cc4c3=O)C(=O)N2CCCN2CCOCC2)c1` (stereo not drawn), the growth inhibition in experiment [1] was -4.2%; in experiment [2], 2.91%. The viability increase in experiment [3] is -5.54%. Besides, the results for the viability in experiment [4] and in experiment [5] were 93% and 93.5%, respectively. Moreover, the inhibition in experiment [6] was -0.045%. Further, the RAM network inhibition in experiment [7] was 1.42%.

Regarding `O=S(=O)(c1ccc(N2CC=C(c3ccccc3)CC2)nc1)N1CCCC1`, the growth inhibition in experiment [1] was -6.39%; in experiment [2] it was -12.5%. For the same compound, the viability increase in experiment [3] was -7%. Moreover, the results for the viability in experiment [4] and in experiment [5] were 4.45% (active) and 3.3% (active), respectively. In experiment [6], the inhibition was 2.18%. In experiment [7], the RAM network inhibition was 2.69%.

`CCn1c(=O)cc(N2CCC3(CC2)OCCO3)[nH]c1=O`: the growth inhibition is -15.1% in experiment [1] and -8.98% in experiment [2]. Besides, the viability increase in experiment [3] was 0.57%. In addition, the viability in experiment [4] is 96.8%; in experiment [5], 93.2%. In experiment [6], the inhibition is 1.01%. In addition, the RAM network inhibition in experiment [7] was 1.74%.

For the compound `c1ccc2c(c1)ncc1cccn12`, the growth inhibition in experiment [1] is -16.6%; in experiment [2], -12.8%. For the same compound, the viability increase in experiment [3] is -5.24%. The viability in experiment [4] was 104%; in experiment [5], 89%. Besides, in experiment [6], the inhibition was 2.58%. For the same compound, in experiment [7], the RAM network inhibition is 5.07%.

Regarding `Cc1ccc(S(=O)(=O)Cc2ccc(C(=O)N3CCN(c4ccc(F)cc4)CC3)o2)cc1`, the growth inhibition is -9.22% in experiment [1] and -15.2% in experiment [2]. In addition, the viability increase in experiment [3] is -6.28%. Also, the figures for the viability in experiment [4] and in experiment [5] were 33% and 23.3% (active), respectively. Besides, the inhibition in experiment [6] was 0.575%. Besides, in experiment [7], the RAM network inhibition was 4.81%.

As for `CN(CCNC(=O)C1(O)c2ccccc2NC(=O)N1c1ccccc1)Cc1ccccc1` (stereo not drawn), the growth inhibition in experiment [1] is -15.6%; in experiment [2] it was -17.7%. Also, the viability increase in experiment [3] was -2.03%. Moreover, the figures for the viability in experiment [4] and in experiment [5] were 95.8% and 93.2%, respectively. Further, the inhibition in experiment [6] is 0.43%. For the same compound, in experiment [7], the RAM network inhibition was 2.02%.

Consider `CCOc1ccc(N(CC(=O)NCc2ccccc2)S(=O)(=O)c2c(C)noc2C)cc1`, for which the growth inhibition in experiment [1] and in experiment [2] was -21.6% throughout. Also, the viability increase in experiment [3] is -0.68%. For the same compound, the viability in experiment [4] was 101%; in experiment [5], 95.1%. Moreover, the inhibition in experiment [6] was 4.04%. Besides, the RAM network inhibition in experiment [7] was 3.95%.

In the case of `Cn1c(C(=O)N2CCN(c3ccccc3F)CC2)cc2c(=O)n(C)c3ccccc3c21`, the growth inhibition was -2.8% in experiment [1] and -4.68% in experiment [2]. Besides, the viability increase in experiment [3] was -2.61%. For the same compound, the viability is 100% in experiment [4] and 98.6% in experiment [5]. In addition, the inhibition in experiment [6] is 2.54%. Besides, the RAM network inhibition in experiment [7] is 1.59%.

In the case of `CCc1ccc(-c2nc(C(N)=O)c3[nH]c(=O)n(-c4ccccc4OC)c3n2)cc1`, the growth inhibition in experiment [1] is -5.67%; in experiment [2], -2.13%. In experiment [3], the viability increase is -8.43%. Further, the values for the viability in experiment [4] and in experiment [5] were 15.6% (active) and 24% (active), respectively. In experiment [6], the inhibition was 2.18%. The RAM network inhibition in experiment [7] is 10.7%.

With `Fc1ccc(-n2[nH]nnc2=S)cc1N1CCCC1`, the values for the growth inhibition in experiment [1] and in experiment [2] were -3.75% and 3.59%, respectively. Moreover, the viability increase in experiment [3] is -1.28%. Besides, the results for the viability in experiment [4] and in experiment [5] were 104% and 99.6%, respectively. The inhibition in experiment [6] is -0.32%. For the same compound, the RAM network inhibition in experiment [7] was -2.49%.

For `COc1cc(C)c(N(C(C)=O)c2ccccc2)c(C)c1`, the growth inhibition is -10.7% in experiment [1] and -17.4% in experiment [2]. The viability increase in experiment [3] was -0.85%. The viability in experiment [4] is 92.2%; in experiment [5], 87.3%. The inhibition in experiment [6] was 1.97%. The RAM network inhibition in experiment [7] was 5.22%.

As to `COc1cc(CN2CCN(c3cccc(C)c3C)CC2)cc(Br)c1O`, the growth inhibition is -4.04% in experiment [1] and 0.7% in experiment [2]. Besides, the viability increase in experiment [3] is -2.57%. Besides, the viability in experiment [4] is 80.7%; in experiment [5], 86.6%. Moreover, the inhibition in experiment [6] was -0.235%. Also, the RAM network inhibition in experiment [7] is 1.51%.

(Values after PubChem BioAssay.)
